Results as given in ChEMBL document CHEMBL1156371, “New polyoxygenated briarane diterpenoids, briaexcavatolides O-R, from the gorgonian Briareum excavatum” (2001).
Converted amounts (≈) assume the structure as drawn. The source made the active and inactive calls. The rule behind the calls is not given here.

Key:
Type in all cases: functional
[1] = test system: HT-29; experiment: Cytotoxicity against human HT-29 cells by MTT assay
In short: (§1)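 Colorimetric read-out using a modified MTT [3-(4,5-dimethylthiazol-2-yl)-2,5-diphenyltetrazolium bromide] method, following previously described procedures.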

[2] = test system: P388; experiment: Cytotoxicity against mouse P388 cells by MTT assay; in short: as §1
[3] = test system: A549; experiment: Cytotoxicity against human A549 cells by MTT assay; in short: as §1
[4] = read-out: ED50 (the source's name)

SMILES | Activity [1] | Activity [2] | Activity [3] | EC50 [1, 4] [µg/mL] | EC50 [2, 4] [µg/mL] | EC50 [3, 4] [µg/mL]
CCCCCCCC(=O)O[C@H]1C[C@H](OC(C)=O)[C@@]2(C)[C@H]([C@H]1C)[C@H](OC(C)=O)[C@]13O[C@]1(C)C(=O)O[C@H]3/C=C(/C)C[C@H](OC(=O)CCC)[C@@H]2OC(C)=O | inactive | inactive | inactive |  |  | 
CCCC(=O)O[C@@H]1/C(C)=C\[C@@H]2OC(=O)[C@@]3(C)O[C@]23[C@@H](OC(C)=O)[C@H]2[C@@H](C)[C@@H](OC(C)=O)C[C@H](OC(C)=O)[C@]2(C)[C@@H](OC(C)=O)[C@H]1O | inactive | inactive | inactive |  |  | 
CCCC(=O)O[C@@H]1/C(C)=C\[C@@H]2OC(=O)[C@@]3(C)O[C@]23[C@@H](OC(C)=O)[C@H]2[C@@H](C)[C@@H](O)C[C@H](OC(C)=O)[C@]2(C)[C@@H](OC(C)=O)[C@H]1O [BRIAEXCAVATOLIDE P] |  |  |  | 3.1 (≈ 5.08 µM) | 0.9 (≈ 1.47 µM) | 4.8 (≈ 7.86 µM)
CCCC(=O)O[C@@H]1/C(C)=C\[C@@H]2OC(=O)[C@@]3(C)O[C@]23[C@@H](OC(C)=O)[C@H]2[C@@H](C)[C@@H](O)C[C@H](OC(C)=O)[C@]2(C)[C@@H](O)[C@H]1OC(C)=O | inactive | inactive | inactive |  |  | 
